Bioassay records (PubChem)
Shown are actives, neighbours in structure and some others; about 2.7% of the full set was active somewhere.
Yeast lifespan up: extends the lifespan of yeast | S. cerevisiae growth with nicotinamide, OD615; deaD strain in restrictive glucose medium | inhibition of the nicotinamide effect, % at 10 µM | 0.68% of 130,000 active | AID 775;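 active = inhibition above a set limit, placed 3 SD over the median of all compounds, cut at about 26% in these data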;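 also: 0% = nicotinamide-treated wells and 100% = cells grown without nicotinamide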
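Assay system: engineered S. cerevisiae DeaD replicative-lifespan strain, galactose-grown log-phase cells; medium: restrictive CSMM-D dextrose medium; also added: nicotinamide, 1.5 mM, co-present with compound; schedule: 48 h compound exposure at 30 °C, humidified; detection: absorbance at 615 nm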
BB579 growth dn: reduces growth of yeast BB579 in restrictive medium | S. cerevisiae BB579 growth, OD615, 48 h | inhibition, % at 10 µM | 0.51% of 140,000 active | AID 804;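 active = inhibition above a set limit, 3 SD over the mean compound inhibition, cut at about 44% in these data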
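Test system: Saccharomyces cerevisiae DeaD strain BB579, replicative lifespan model yeast | Buffer or medium: Restrictive CSMM-D medium | Doses: One dose, 10 µM compound with 0.25% DMSO | Incubation: 48 h exposure, 30 °C | Detection: Culture absorbance at 615 nm | Control set: Amphotericin B at 10 µg/mL as positive control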
RAM network inh: inhibitors of the yeast RAM network. S. cerevisiae dse1pr::URA3 reporter, 5-FOA growth OD615, 2 d; analog-sensitive cbk1-as2 kinase mutant strain. inhibition, % at 50 µM. 1.8% of 190,000 active;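 active = inhibition above a set limit, 3 SD over mean compound inhibition, cut at about 8.4% in these data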;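 also: 0% = DMSO-only wells with no growth and 100% = 10 µM 1-NA-PP1 full growth; inhibition rescues growth on 5-FOA so higher OD means more RAM inhibition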
SDO1 yeast rescue: compounds rescuing growth of sdo1-depleted yeast, bone marrow failure model; S. cerevisiae sdo1-depleted JHY4D growth rescue, OD600 30 h; active compounds read high; pdr5 snq2 efflux-pump mutant strain; 0.21% of 140,000 active; z-score at 10 µM; AID 817;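 active = z-score above 3 at both the 24 hr and the 30 hr optical density reads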;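 also: z-score against mean and SD of all compound wells on the same plate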
SDO1 rescue DR: confirmation of growth rescue in SDO1-depleted yeast, bone marrow failure | S. cerevisiae JHY4D (SDO1-depleted) growth rescue, OD600, 30 h; active compounds read high; efflux-deficient strain, SNQ2 and PDR5 mutated | OD recovery (test concentration not listed) | shares compounds with SDO1 yeast rescue | 44% of 440 active;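 active = yeast growth recovered at 30 hours, either rising with dose fitted slope above 0.001 or with average optical density gain above 0.07, some results past the limit were not filed as active; inactive = growth falling with dose or no effect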;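 also: gain in OD600 from 0 h to 30 h averaged across all seven doses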
* hit, by the source's call.

For COc1cc2c(cc1NC(=O)c1cccc([N+](=O)[O-])c1)oc1ccccc12 the results were Yeast lifespan up -6, BB579 growth dn 0, RAM network inh 2, SDO1 yeast rescue 3* and SDO1 rescue DR 0.04.
COc1cccc(/C=N/NC(N)=S)c1OCc1ccccc1Cl was read as Yeast lifespan up 2, BB579 growth dn -40, RAM network inh 8.8* and SDO1 yeast rescue -1.5.
O=C(CCSCCc1ccncc1)NCCCN1CCOCC1 was read as Yeast lifespan up -13, BB579 growth dn -50, RAM network inh 3, SDO1 yeast rescue 2.6 and SDO1 rescue DR 0.1*.
`O=C(O)CN1CCN(Cc2ccccc2F)C1=O` gave RAM network inh 0.
`C=CCC(O)(CC=C)C(C)N` (stereo not given) gave RAM network inh 2.
Cc1ccc(CN(CC(=O)NC(C)(C)C)C(=O)CNC(=O)c2cccs2)cc1 was read as RAM network inh 2.
CCOC(=O)C1(CCOc2ccccc2)CCN(Cc2ccc(-n3cccn3)cc2)CC1 was read as RAM network inh 1.
`CCCCOc1ccc(C(=O)OCC(=O)Nc2cc(C)c(C)cc2[N+](=O)[O-])cc1` gave Yeast lifespan up 6, BB579 growth dn -40, RAM network inh 11* and SDO1 yeast rescue 0.12.
`CN1CCN(C2=Cc3cc(Cl)ccc3Sc3cc(F)ccc32)CC1` gave BB579 growth dn 98*, RAM network inh 3 and SDO1 yeast rescue -2.1.
COc1ccc(/C=N/OCC(=O)N2CCCC2)c(OC)c1 was read as RAM network inh 1.
CCc1ccccc1NC(=O)CC(O)(C(=O)OC)C(F)(F)F (stereo not given) was read as Yeast lifespan up -2, BB579 growth dn -16, RAM network inh 1, SDO1 yeast rescue 3.1* and SDO1 rescue DR 0.066.
`O=C(CSc1nnc(-c2ccco2)n1Cc1ccco1)NCc1cccs1` gave Yeast lifespan up -6, BB579 growth dn -33, RAM network inh 2, SDO1 yeast rescue 6.5* and SDO1 rescue DR 0.071*.
For CCc1ccc(/C=C2/C(=O)N(c3ccccc3)C(=S)N2CC(=O)OC)s1 the results were Yeast lifespan up 0, BB579 growth dn -15, RAM network inh 5 and SDO1 yeast rescue -0.41.
For CCN1C(=O)c2cccc3c(Cl)ccc(c23)C1=O the results were RAM network inh 2.
For CCOc1ccc(OCC(=O)c2c(O)c3ccccc3oc2=O)cc1 the results were Yeast lifespan up 44*, BB579 growth dn -10, RAM network inh 0 and SDO1 yeast rescue 0.3.
`O=C(NCc1cccnc1)C(=O)NCC1OCCN1S(=O)(=O)c1ccc(F)cc1` (stereo not given) gave Yeast lifespan up 1, BB579 growth dn -1, RAM network inh 1 and SDO1 yeast rescue 0.9.
For O=C(Cc1ccc(Cl)cc1)Nc1cccc(S(=O)(=O)Nc2ccccc2F)c1 the results were Yeast lifespan up 0, BB579 growth dn -25, RAM network inh 8 and SDO1 yeast rescue -0.58.
O=C(O)CCCCCn1c(SCC(=O)Nc2ccc(F)cc2)nc2ccsc2c1=O was read as RAM network inh 6.
For CC(C)C(C(=O)O)N1C(=O)/C(=C/C=C/c2ccco2)SC1=S (stereo not given) the results were Yeast lifespan up 20, BB579 growth dn -11, RAM network inh 1 and SDO1 yeast rescue -0.24.
For O=C(NCc1ccccc1Cl)C(=O)NCC1OCCN1S(=O)(=O)c1cccs1 (stereo not given) the results were RAM network inh 2.
